High-throughput results as filed in PubChem BioAssay.
FLuc inh counter = counter-screen for luciferase assay inhibitors: firefly luciferase inhibition | ATPLite firefly luciferase biochemical luminescence, 10 min | 200,000 compounds, 1.5% hits | inhibition, % at 10 µM;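 active = inhibition above about 50% when tested at 10 µM, limit read from the data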
Target sequence (P08659 whole entry, looked up): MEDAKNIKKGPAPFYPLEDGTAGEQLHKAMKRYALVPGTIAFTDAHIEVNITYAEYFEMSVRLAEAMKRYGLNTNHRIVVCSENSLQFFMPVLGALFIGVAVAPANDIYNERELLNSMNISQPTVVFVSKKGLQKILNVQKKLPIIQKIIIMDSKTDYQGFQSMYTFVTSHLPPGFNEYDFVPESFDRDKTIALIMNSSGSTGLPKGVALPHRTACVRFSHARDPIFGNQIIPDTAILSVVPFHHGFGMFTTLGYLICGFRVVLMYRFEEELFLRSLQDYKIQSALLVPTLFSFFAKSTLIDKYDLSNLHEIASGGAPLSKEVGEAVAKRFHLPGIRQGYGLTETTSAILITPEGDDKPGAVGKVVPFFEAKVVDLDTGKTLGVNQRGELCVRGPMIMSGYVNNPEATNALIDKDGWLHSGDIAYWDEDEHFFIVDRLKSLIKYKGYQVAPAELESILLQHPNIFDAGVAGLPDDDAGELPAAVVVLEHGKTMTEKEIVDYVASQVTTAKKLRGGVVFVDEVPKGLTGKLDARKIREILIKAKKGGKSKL
STAT1 act = STAT1 signaling activation; NIH 3T3 STAT1-luciferase reporter, IFN-gamma, luminescence; 100% = IFN-gamma alone, no compound; activation (% of control), % at 5.5 µM; 200,000 compounds, 2.6% hits; AID 932;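 active = activation above the screen-wide mean activation plus 3 SD, cut at about 130% in these data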;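 note: raw ratio to IFN-gamma control signal so 100% means no change and 0% no light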
FLuc stim CS = affects firefly luciferase, flagging false hits in luciferase stimulation screens; P08659; ATPlite luciferase biochemical, luminescence, 10 min; 0 = ATP-free wells, 1 = DMSO control; activation factor at 10 µM; 200,000 tested, under 10 active; AID 1027;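 active = luciferase activation factor, scaled between plate controls, of at least 2 with compound at 10 µM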
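Material: Luciferase/luciferin reagent mix; Doses: test compounds dosed from 2 mM stocks in 100% DMSO; Schedule: 10 min incubation after luciferase reagent addition, room temperature; Measured by: luminescence from luciferase reaction; Read-out: luminescence gain marking luciferase activators.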
NF-kB neuron act = raises NF-kB expression in human neuronal cells; fold change at 12.5 µM; NF-kB reporter expression; stronger effect = higher value; 190,000 compounds, 1.6% hits; in the data active = fold change above about 3.3
APP 5'UTR act = APP 5'UTR luciferase reporter activation. SH-SY5Y APP 5'UTR luciferase reporter, luminescence; zero percent = DMSO vehicle wells. activation, % at 2 µM. 190,000 compounds, 1% hits;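 active = activation above a set limit, based on mean plus 3 SD of controls, cut at about 140% in these data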
STAT1 act conf = STAT1 activation, confirmation assay. shares compounds with STAT1 act. NIH 3T3 STAT1-luciferase reporter, IFN-gamma potentiation, luminescence; 100% = IFN-gamma EC80 alone, no compound. activation (% of control), % at 5.7 µM. 1,200 compounds, 97% hits. AID 1262;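 active = activation above a set limit carried over from the earlier primary STAT1 screen, cut at about 140% in these data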;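 note: simple ratio to median IFN-gamma plus DMSO wells so 0% means no light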
NFkB act STAT1ct = counter-screen for STAT1 activators: NF-kappaB activation. shares compounds with STAT1 act. HEK293T NF-kB luciferase reporter, TNF-alpha stimulated, luminescence; 100% = TNF-alpha with vehicle only. activation (% of control), % at 5.7 µM. 1,200 compounds, 43% hits;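 active = activation above the mean of solvent-only control wells plus 3 SD, set per campaign, cut at about 130% in these data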;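 note: TNF-alpha given at a submaximal dose yielding about 80% of full reporter signal; values are well signal over median control so 100% means no change and 0% no light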
STAT3 act 2 = counter-screen for STAT1 activators: human STAT3 activation | shares compounds with STAT1 act | U3A cells STAT3-luciferase reporter, IL-6, luminescence; cells lack STAT1; 100 = IL-6 alone, no compound effect | activation (% of control), % at 5.7 µM | 1,200 compounds, 46% hits | AID 1316;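 active = activation above the solvent-only control well mean plus 3 SD, set per plate batch, cut at about 110% in these data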;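 note: 0% = no luminescence and 100% = median IL-6 plus DMSO wells; higher means more STAT3 reporter activation so hits are non-selective activators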
Starred values were filed as active, the others as inactive. Compounds with a hit are over-represented: about 4.3% of the library has one in this group of screens.

Screening O=C(Nc1ccc(S(=O)(=O)Nc2nccs2)cc1)c1ccc(N2C(=O)c3ccccc3C2=O)cc1 returned FLuc inh counter -7.7, STAT1 act 104.6, FLuc stim CS 1.1, NF-kB neuron act 1.08 and APP 5'UTR act 2.5.
`CCN1C(=S)SC(=O)C1=C1C=C(C)N(Cc2ccco2)C(C)=C1` gave FLuc inh counter 2.5, STAT1 act 197.8*, FLuc stim CS 1, NF-kB neuron act 3.05, APP 5'UTR act 122.0, STAT1 act conf 277.9*, NFkB act STAT1ct 150.8* and STAT3 act 2 126.5*.
Screening CCCn1nnc(NC(=O)c2ccc3ccccc3c2)n1 returned FLuc inh counter 20.3, STAT1 act 154.2*, FLuc stim CS 0.8, NF-kB neuron act 3.19, APP 5'UTR act 34.9, STAT1 act conf 128.3, NFkB act STAT1ct 126.3 and STAT3 act 2 95.0.
For CCN(CC)S(=O)(=O)c1cccc2cc(C(=O)O)c(O)cc12 the results were FLuc inh counter -7.3, STAT1 act 94.3, FLuc stim CS 1.1, NF-kB neuron act 0.95 and APP 5'UTR act -1.2.
For O=C(Nc1ccccc1)N1CCSCC1 the results were FLuc inh counter -9.2, STAT1 act 106.6, FLuc stim CS 1.1, NF-kB neuron act 1.71 and APP 5'UTR act -2.2.
O=C(NCCc1ccccc1)c1cc(=O)[nH]c2ccccc12 was read as FLuc inh counter -3.4, STAT1 act 88.1, FLuc stim CS 1, NF-kB neuron act 0.97 and APP 5'UTR act 5.2.
Screening CCc1c(C)[nH]c(C(=O)OCc2ccccc2)c1C returned FLuc inh counter -1.2, STAT1 act 152.5*, FLuc stim CS 1, NF-kB neuron act 2.45, APP 5'UTR act 24.0, STAT1 act conf 145.6*, NFkB act STAT1ct 118.3 and STAT3 act 2 91.7.
Screening COc1ccc(C(=O)c2sc3nc(-c4ccccc4)ccc3c2N)cc1 returned FLuc inh counter -4.1, STAT1 act 107.7, FLuc stim CS 1, NF-kB neuron act 1.01 and APP 5'UTR act -4.8.
`COc1ccc(-n2ccnc2SCC(=O)NO)cc1` gave FLuc inh counter -4.7, STAT1 act 101.6, FLuc stim CS 1, NF-kB neuron act 1.17 and APP 5'UTR act 1.7.
Cc1ccc(N=Nc2c(N)nn(-c3ccccc3)c2N)cc1 was read as FLuc inh counter 25.8, STAT1 act 154.6*, FLuc stim CS 0.7, NF-kB neuron act 5.96*, APP 5'UTR act 23.7, STAT1 act conf 179.8*, NFkB act STAT1ct 138.0* and STAT3 act 2 101.8.
Screening C=CCn1c(=O)c(C(=O)Nc2ccccc2S(N)(=O)=O)c(O)c2ccccc21 returned FLuc inh counter 16.5, STAT1 act 170.6*, FLuc stim CS 0.8, NF-kB neuron act 3.15, APP 5'UTR act 46.4, STAT1 act conf 186.9*, NFkB act STAT1ct 129.1 and STAT3 act 2 146.0*.
For CCCCOC(=O)Cn1c(-c2ccccc2)nc2ccccc2c1=O the results were FLuc inh counter -1.6, STAT1 act 102.1, FLuc stim CS 1, NF-kB neuron act 1.25 and APP 5'UTR act -15.1.
`CCOC(=O)C1CCN(c2ccc(C(N)=O)cc2[N+](=O)[O-])CC1` gave FLuc inh counter -4.6, STAT1 act 98.2, FLuc stim CS 1, NF-kB neuron act 1.11 and APP 5'UTR act -11.6.
For Cc1cc(C(=O)Nc2ccc3c(c2)OCO3)cs1 the results were FLuc inh counter 65.1*, STAT1 act 156.8*, FLuc stim CS 0.3, NF-kB neuron act 4.49*, APP 5'UTR act 177.5*, STAT1 act conf 168.0*, NFkB act STAT1ct 122.0 and STAT3 act 2 118.8*.
Screening Cc1ccc(/C=N/Nc2nc3ccccc3s2)o1 returned FLuc inh counter 60.3*, STAT1 act 153.7*, FLuc stim CS 0.4, NF-kB neuron act 6.44*, APP 5'UTR act 166.9*, STAT1 act conf 263.9*, NFkB act STAT1ct 106.6 and STAT3 act 2 128.6*.
COC(=O)CS(=O)(=O)c1ccsc1C(=O)Nc1ccc(F)c(F)c1 was read as FLuc inh counter -4.0, STAT1 act 98.3, FLuc stim CS 1, NF-kB neuron act 0.94 and APP 5'UTR act -3.5.
For Cc1ccc(NC2(c3nnnn3-c3c(C)cccc3C)CCCCC2)cc1 the results were FLuc inh counter -3.7, STAT1 act 96.3, FLuc stim CS 1, NF-kB neuron act 1.18 and APP 5'UTR act -7.7.
C/C(=N/NC(=O)c1ccoc1C)c1cccc(NC(=O)C2CC2)c1 was read as FLuc inh counter 8.5, STAT1 act 159.2*, FLuc stim CS 0.9, NF-kB neuron act 1.62, APP 5'UTR act 116.1, STAT1 act conf 110.0, NFkB act STAT1ct 108.9 and STAT3 act 2 100.1.
For O=C(NC(=S)Nc1ccc(F)cc1)c1ccc2c(c1)OCCO2 the results were FLuc inh counter 33.6, STAT1 act 152.5*, FLuc stim CS 0.7, NF-kB neuron act 2.06, APP 5'UTR act 212.6*, STAT1 act conf 210.7*, NFkB act STAT1ct 130.0 and STAT3 act 2 100.7.
For CCCCCCOc1ccc(/C(N)=N/O)cc1 the results were FLuc inh counter 8.1, STAT1 act 161.1*, FLuc stim CS 0.9, NF-kB neuron act 6.79*, APP 5'UTR act 78.2, STAT1 act conf 156.6*, NFkB act STAT1ct 128.7 and STAT3 act 2 120.8*.
Screening CCOc1ccc(NC(=O)c2csc3c2CCCC3)cc1 returned FLuc inh counter 33.8, STAT1 act 171.4*, FLuc stim CS 0.7, NF-kB neuron act 3.85*, APP 5'UTR act 126.9, STAT1 act conf 197.9*, NFkB act STAT1ct 138.7* and STAT3 act 2 103.9.
Screening CN(C)CCNC(=O)c1sc2cccc(F)c2c1Cl returned FLuc inh counter -9.9, STAT1 act 102.6, FLuc stim CS 1.1, NF-kB neuron act 1.27 and APP 5'UTR act -18.1.
CC(=O)Nc1ccc(NC(=O)Cn2cnc3c(cnn3C(C)(C)C)c2=O)cc1 was read as FLuc inh counter -5.2, STAT1 act 102.9, FLuc stim CS 1.1, NF-kB neuron act 1.49 and APP 5'UTR act 12.1.
Screening O=C1CCCC/C1=C\Nc1ccc(Cl)cn1 returned FLuc inh counter 3.5, STAT1 act 101.0, FLuc stim CS 1, NF-kB neuron act 1.62 and APP 5'UTR act 38.8.
CCCCC(=O)N/N=C(\C)c1cccc(NC(=O)C2CC2)c1 was read as FLuc inh counter 4.0, STAT1 act 101.4, FLuc stim CS 1, NF-kB neuron act 1.09 and APP 5'UTR act 3.5.
